# Reference: article PMC5084670 (Cancer Science, 2016)
# Assay: Phase I dose-escalation study: safety, adverse events
# Format: in vivo, human
# Summary of the method: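 Oral test compound was given once daily in 28-day cycles after a 7-day single-dose run-in, in Japanese and Hong Kong/Taiwan groups escalated separately. Toxicity was graded by CTCAE v3.0 using laboratory tests, physical examination, vital signs, weight and periodic ECG. DLTs were grade 3–4 events over the run-in plus cycle 1. MTD was set by an adaptive Bayesian logistic regression model with overdose control.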
# [1] = group 2, 800 mg q.d. (n = 4), All grades
# [2] = group 2, 800 mg q.d. (n = 4), Grade 3
# [3] = group 2, 800 mg q.d. (n = 4), Grade 4
# [4] = group 2, All patients (n = 24), All grades
# [5] = group 2, All patients (n = 24), Grade 3
# [6] = group 2, All patients (n = 24), Grade 4
structure (smiles),measurement,setting,value
Cc1c(C(=O)Nc2ccc(N3C[C@@H](C)O[C@@H](C)C3)nc2)cccc1-c1ccc(OC(F)(F)F)cc1 [Sonidegib],Hepatic function abnormal (drug-related adverse event),[1],3 (75) n (%)
same,Muscular weakness (drug-related adverse event),[1],3 (75) n (%)
same,Myalgia (drug-related adverse event),[1],3 (75) n (%)
same,Nausea (drug-related adverse event),[1],2 (50) n (%)
same,Pyrexia (drug-related adverse event),[1],1 (25) n (%)
same,Vomiting (drug-related adverse event),[1],1 (25) n (%)
same,Blood creatine kinase increased (drug-related adverse event),[2],0 (0) n (%)
same,Decreased appetite (drug-related adverse event),[2],1 (25) n (%)
same,Diarrhea (drug-related adverse event),[2],0 (0) n (%)
same,Dizziness (drug-related adverse event),[2],0 (0) n (%)
same,Dysgeusia (drug-related adverse event),[2],0 (0) n (%)
same,Fatigue (drug-related adverse event),[2],2 (50) n (%)
same,Hepatic function abnormal (drug-related adverse event),[2],2 (50) n (%)
same,Muscular weakness (drug-related adverse event),[2],2 (50) n (%)
same,Myalgia (drug-related adverse event),[2],1 (25) n (%)
same,Nausea (drug-related adverse event),[2],0 (0) n (%)
same,Pyrexia (drug-related adverse event),[2],0 (0) n (%)
same,Vomiting (drug-related adverse event),[2],0 (0) n (%)
same,Blood creatine kinase increased (drug-related adverse event),[3],2 (50) n (%)
same,Decreased appetite (drug-related adverse event),[3],0 (0) n (%)
same,Diarrhea (drug-related adverse event),[3],0 (0) n (%)
same,Dizziness (drug-related adverse event),[3],0 (0) n (%)
same,Dysgeusia (drug-related adverse event),[3],0 (0) n (%)
same,Fatigue (drug-related adverse event),[3],0 (0) n (%)
same,Hepatic function abnormal (drug-related adverse event),[3],0 (0) n (%)
same,Muscular weakness (drug-related adverse event),[3],0 (0) n (%)
same,Myalgia (drug-related adverse event),[3],0 (0) n (%)
same,Nausea (drug-related adverse event),[3],0 (0) n (%)
same,Pyrexia (drug-related adverse event),[3],0 (0) n (%)
same,Vomiting (drug-related adverse event),[3],0 (0) n (%)
same,Blood creatine kinase increased (drug-related adverse event),[4],12 (50) n (%)
same,Decreased appetite (drug-related adverse event),[4],5 (21) n (%)
same,Diarrhea (drug-related adverse event),[4],2 (8) n (%)
same,Dizziness (drug-related adverse event),[4],2 (8) n (%)
same,Dysgeusia (drug-related adverse event),[4],6 (25) n (%)
same,Fatigue (drug-related adverse event),[4],8 (33) n (%)
same,Hepatic function abnormal (drug-related adverse event),[4],7 (29) n (%)
same,Muscular weakness (drug-related adverse event),[4],4 (17) n (%)
same,Myalgia (drug-related adverse event),[4],8 (33) n (%)
same,Nausea (drug-related adverse event),[4],5 (21) n (%)
same,Pyrexia (drug-related adverse event),[4],2 (8) n (%)
same,Vomiting (drug-related adverse event),[4],3 (13) n (%)
same,Blood creatine kinase increased (drug-related adverse event),[5],1 (4) n (%)
same,Decreased appetite (drug-related adverse event),[5],1 (4) n (%)
same,Diarrhea (drug-related adverse event),[5],0 (0) n (%)
same,Dizziness (drug-related adverse event),[5],0 (0) n (%)
same,Dysgeusia (drug-related adverse event),[5],0 (0) n (%)
same,Fatigue (drug-related adverse event),[5],2 (8) n (%)
same,Hepatic function abnormal (drug-related adverse event),[5],3 (13) n (%)
same,Muscular weakness (drug-related adverse event),[5],2 (8) n (%)
same,Myalgia (drug-related adverse event),[5],2 (8) n (%)
same,Nausea (drug-related adverse event),[5],0 (0) n (%)
same,Pyrexia (drug-related adverse event),[5],0 (0) n (%)
same,Vomiting (drug-related adverse event),[5],0 (0) n (%)
same,Blood creatine kinase increased (drug-related adverse event),[6],4 (17) n (%)
same,Decreased appetite (drug-related adverse event),[6],0 (0) n (%)
same,Diarrhea (drug-related adverse event),[6],0 (0) n (%)
same,Dizziness (drug-related adverse event),[6],0 (0) n (%)
same,Dysgeusia (drug-related adverse event),[6],0 (0) n (%)
same,Fatigue (drug-related adverse event),[6],0 (0) n (%)
same,Hepatic function abnormal (drug-related adverse event),[6],0 (0) n (%)
same,Muscular weakness (drug-related adverse event),[6],0 (0) n (%)
same,Myalgia (drug-related adverse event),[6],0 (0) n (%)
same,Nausea (drug-related adverse event),[6],0 (0) n (%)
same,Pyrexia (drug-related adverse event),[6],0 (0) n (%)
same,Vomiting (drug-related adverse event),[6],0 (0) n (%)
same,Maximum tolerated dose (MTD),"group 2, Bayesian logistic regression model, all grade 3 or 4 blood CK elevation incidents",600 mg q.d.
same,Drug-related AE: abnormal hepatic function,"group 2, all doses",29%
same,Drug-related AE: fatigue,"group 2, all doses",33%
same,Drug-related AE: increase in CK levels,"group 2, all doses",50%
same,Drug-related AE: myalgia,"group 2, all doses",33%
same,Patients with at least one AE suspected to be related to sonidegib,"group 2, n = 18",75%
same,Patients with SAEs that led to drug discontinuation,in each group,four
same,Time to recovery of CK after interruption of drug,most cases,1 month
same,Renal impairment or renal failure,patients with grade 3 or 4 CK elevation and high blood myoglobin,no patients experienced renal impairment or renal failure
same,CK re-elevation after restart with a 200 mg dose,three patients at 400 mg interrupted for grade 3 CK elevation,not observed
